# Data from publication PMC11315854 (Drugs in R&D, 2024).
# Where two headings read alike, the source gives them in different places.
# Experiments:
# [1] = Unbound fraction in humans; type: in vitro ADME; settings: human, plasma
# pAkt [2] = settings: patients, doses ≥ 16 mg; cited from earlier work
# [3] = system: 786-O human renal cell adenocarcinoma (RCC) xenografts; test: Integrated PK–PD–efficacy model, tumor volume in 786-O xenograft mice; type: in vivo; settings: 786-O xenografts
# In short: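 Female beige nude XID mice bearing subcutaneous 786-O tumour fragments. Grouped at 100–300 mm3 (mean 181 mm3). Dosed PO QD for 17 days in MCT (0.5% methylcellulose, 0.2% Tween 80), vehicle or 0.008–11 mg/kg, n = 6. Caliper volumes taken pre-dose and at 72–408 h. Inhibition predicted from mouse PK and PK–PD models. All groups fitted simultaneously to growth/shrinkage model with sigmoid Ks.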
# advanced solid tumors = type: in vivo, human
# In short: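 Phase 1 dose-escalation patients with advanced solid tumours or NHL, oral 2–200 mg (QD, 3-weeks-on/1-week-off, or QW). Lesions imaged by CT or MRI at baseline, after cycles 1 and 2, then every two cycles. Tumour size linked to predicted %pAkt inhibition via growth/shrinkage model with sigmoid Ks. Individual PK and dosing records used, with individual or typical IC50. All doses fitted simultaneously.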
# Unbound fraction in mice = type: in vitro ADME; settings: mouse, plasma
# pAkt [4] = type: in vivo, human; settings: patients
# In short: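 Blood drawn pre-dose and 1, 3, 8 and 24 h post-dose on day 1 from phase 1 patients (n = 37). pAkt in platelet-rich plasma measured by MSD assay and expressed as % of baseline. Concentrations predicted from individual population-PK parameters. Indirect response model (inhibition of pAkt formation) fitted, with Imax and γ1 fixed at 1, proportional error and IIV on IC50.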
# pAkt (serine 473) = type: in vivo, mice
# [5] = Mouse pharmacokinetic model; type: in vivo, mice
# In short: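 Mean plasma concentration–time data from nude mice given single oral 1, 5 or 10 mg/kg (n = 27 per dose), taken from earlier work. Sampling pre-dose and at 0.083–24 h. Linear one-compartment model with first-order oral absorption fitted simultaneously across doses to estimate ka, CL/F and V/F, with RSE%.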
# 786-O cell line = settings: in vitro, cancer cell lines; cited from earlier work
# [6] = Patient population pharmacokinetic model; type: in vivo, human
# In short: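 Phase 1 3+3 dose-escalation patients. Single oral dose on day 1, 1-week washout, then QD, 3-weeks-on/1-week-off, or QW. Plasma sampled intensively in cycle 1 and pre-dose in later cycles. Assayed by LC–MS/MS (LLOQ 0.5 ng/mL). Two-compartment nonlinear mixed-effects model with first-order absorption, exponential IIV and proportional residual error, fitted in NONMEM.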
# Gli mRNA = settings: preclinical models of the hedgehog pathway; cited from earlier work
# [7] = nude mice, single PO 1, 5 and 10 mg/kg, one-compartment model
structure (smiles),measurement,setting,value
Cc1c(CN2CCN(C(=O)[C@H](C)O)CC2)sc2c(N3CCOCC3)nc(-c3cnc(N)nc3)nc12 [apitolisib],fraction unbound,[1],0.388
same,"reduction in platelet-rich plasma PD markers, including pAkt",pAkt [2],≥ 90%
same,Kmax (maximum value of tumor shrinkage rate constant Ks),[3],0.0194 h⁻¹
same,Kg (net tumor growth rate constant),"[3]; QD PO 17 days, 0.008–11 mg/kg",0.0057 h⁻¹
same,KI50 (I where Ks is 50% of Kmax),[3]; pAkt in tumor tissue,67.2 %pAKT inhibition
same,constant pAkt inhibition necessary to achieve tumor stasis (Ks = Kg),[3]; tumor tissue pAkt,61%
same,Kmax (maximum value of tumor shrinkage rate constant Ks),advanced solid tumors; patients with advanced solid tumors,0.0142 1/week
same,Kg (net tumor growth rate constant),"advanced solid tumors; patients with advanced solid tumors, 2–200 mg",0.0097 1/week
same,KI50 (I where Ks is 50% of Kmax),"advanced solid tumors; patients, pAkt in surrogate plasma",58.0 %pAKT inhibition
same,constant pAkt inhibition necessary to achieve tumor stasis (Ks = Kg),"advanced solid tumors; patients, platelet-rich plasma pAkt",65%
same,fraction unbound,Unbound fraction in mice,0.294
same,kin (rate of biomarker production),pAkt [4]; platelet-rich plasma pAkt,"88,699 %/h"
same,effect on pAkt in plasma with increasing doses,"pAkt [4]; platelet-rich plasma, 2–70 mg",dose-dependent decrease
same,peak suppression of the platelet pAkt,"pAkt [4]; platelet-rich plasma, doses ≥ 12 mg",90%
same,Imax (maximum inhibition of %pAkt),pAkt [4]; fixed in model,1 (fix)
same,kout (first-order rate constant describing biomarker loss),"pAkt [4]; kout = kin/%pAkt(0), baseline 100%",886.99 h⁻¹
same,pAkt reduction in tumor,"pAkt (serine 473); 786-O tumor-bearing mice, single oral 0.3 mg/kg",very weak
same,duration of sustained pAkt suppression in tumor,"pAkt (serine 473); 786-O tumor-bearing mice, single oral 3 mg/kg",6 h
same,duration of sustained pAkt suppression in tumor,"pAkt (serine 473); 786-O tumor-bearing mice, single oral 10 mg/kg",12 h
same,effect on pAkt in tumors across doses,"pAkt (serine 473); 786-O tumor-bearing mice, single oral 0.3, 3 and 10 mg/kg",dose-dependent decrease
same,kin (rate of biomarker production),"pAkt (serine 473); 786-O xenograft mice, tumor tissue pAkt","88,698 %/h"
same,Imax (maximum inhibition of %pAkt),"pAkt (serine 473); 786-O xenograft mice, fixed in model",1 (fix)
same,kout (first-order rate constant describing biomarker loss),"pAkt (serine 473); 786-O xenograft mice, kout = kin/%pAkt(0), baseline 100%",886.98 h⁻¹
same,linearity of pharmacokinetics over the range of doses tested,"[5]; mice, PO 1, 5 and 10 mg/kg",linear
same,"absorption rate constant (ka), estimate (RSE%)",[5]; [7],1.1 (36.4%) h^−1
same,"apparent volume of distribution after oral dosing (V/F), estimate (RSE%)",[5]; [7],1.13 (17.3%) L/kg
same,k el,"[5]; nude, mouse, plasma, oral",8.33e-05 s⁻¹
same,responsiveness of 786-O cell line compared with other tumor types such as MCF-7,786-O cell line,less responsive
same,k el,"[6]; human, plasma, oral",2.78e-05 s⁻¹
same,CL/F,"[6]; human, plasma, po",5.07 mL/min/kg
same,body-weight-normalized apparent volume of the central compartment (V1/F),"[6]; patients, assuming reference body weight of 70 kg",3.01 L/kg
same,absorption lagged time estimate (RSE%),"[6]; patients, n = 146, oral dosing",0.465 (0.43%) h
same,"absorption rate constant (ka), population typical value (RSE%)","[6]; patients, n = 146, oral dosing",3.35 (16.8%) h^−1
same,"apparent intercompartmental clearance (CLd/F), population typical value (RSE%)","[6]; patients, n = 146, oral dosing",5.93 (8.53%) L/h
same,"apparent oral clearance (CL/F), population typical value (RSE%)","[6]; patients, n = 146, oral dosing, two-compartment model",21.3 (4.28%) L/h
CS(=O)(=O)c1ccc(C(=O)Nc2ccc(Cl)c(-c3ccccn3)c2)c(Cl)c1 [vismodegib],minimum Gli mRNA inhibition needed for tumor growth inhibition,Gli mRNA,~50%
